Data on 16 compounds can be found in ChEMBL document CHEMBL1153268 (Bioorg Med Chem Lett, 2009).

pEC50: −log10 of the molar value. Calls of active or inactive are those of the source. The calls are words filed in the database; no cut-off is given here.

Experiment [1] deals with T1, Neurotensin receptor type 1 (Homo sapiens, UniProt P30989). The experiment is described as follows: Agonist activity at NTR1 expressed in CHOK1 cells by calcium mobilization assay. Type of experiment: functional, cell-based, CHO-K1. On the technique in general: Calcium assays in cells follow changes in intracellular calcium, usually with a dye or a luminescent sensor.
T1 sequence (P30989 whole entry): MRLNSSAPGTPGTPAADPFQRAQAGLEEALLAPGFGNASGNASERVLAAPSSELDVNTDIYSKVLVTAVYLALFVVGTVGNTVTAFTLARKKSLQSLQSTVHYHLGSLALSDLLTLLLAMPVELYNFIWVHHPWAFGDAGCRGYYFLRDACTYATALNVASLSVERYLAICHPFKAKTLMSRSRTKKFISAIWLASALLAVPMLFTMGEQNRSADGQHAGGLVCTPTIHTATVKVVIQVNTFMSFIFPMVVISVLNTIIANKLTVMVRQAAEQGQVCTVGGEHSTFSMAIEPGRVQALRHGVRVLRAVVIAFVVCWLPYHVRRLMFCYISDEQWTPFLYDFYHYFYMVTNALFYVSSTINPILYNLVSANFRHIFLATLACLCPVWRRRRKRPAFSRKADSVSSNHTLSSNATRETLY

Experiment [2] deals with T1, Neurotensin receptor type 1. The experiment is described as follows: Agonist activity at NTR1 expressed in CHOK1 cells assessed as stimulation of calcium mobilization at 10 uM relative to neurotensin. It is filed as functional, cell-based. The note with it: CHO-K1. Summed up: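 CHO-K1 cells stably expressing NTR1, plated 20,000/well 24 h before assay, washed and loaded with calcium-4 dye in HBSS/20 mM HEPES/2 mM probenecid, 1 h, 37 °C, 5% CO2. Compound added at 10 μM final (1% DMSO), triplicate.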

Broadly, the pEC50 is the negative decadic logarithm of the EC50, by convention in mol/L. `CC(C)C[C@H](NC(=O)Cn1ccc2cc(NS(=O)(=O)c3cccc4cccnc34)ccc21)C(=O)O`: the negative logarithm of the EC50 (pEC50) in experiment [1] was 6.75.

For the compound `COc1cccc(OC)c1-c1cc(C(=O)N[C@@H](CC(C)C)C(=O)O)nn1-c1ccnc2cc(Cl)ccc12`, in experiment [1], the pEC50 was 7.17.

Consider `CC(C)C[C@H](NC(=O)c1cc(-c2ccccc2)n(-c2ccnc3cc(Cl)ccc23)n1)C(=O)O`, for which the Activity in experiment [2] turned out to be 62%. In addition, the pEC50 in experiment [1] was 5.69.

For the compound `CC[C@H](C)[C@H](NC(=O)c1cc(-c2c(OC)cccc2OC)n(-c2ccnc3cc(Cl)ccc23)n1)C(=O)O`, the outcome in experiment [2] was inactive.

As for `COc1cccc(OC)c1-c1cc(C(=O)N[C@@H](Cc2ccccc2)C(=O)O)nn1-c1ccnc2cc(Cl)ccc12`, the outcome in experiment [2] was inactive.

Regarding `CCC[C@H](NC(=O)c1cc(-c2c(OC)cccc2OC)n(-c2ccnc3cc(Cl)ccc23)n1)C(=O)O`, the Activity in experiment [2] was determined as 18%.

On to `COc1cccc(OC)c1-c1cc(C(=O)N[C@@H](CC(C)C)C(=O)O)nn1-c1cccc2ccccc12`, for which the outcome in experiment [2] was inactive.

In the case of `CCCC[C@H](NC(=O)c1cc(-c2c(OC)cccc2OC)n(-c2ccnc3cc(Cl)ccc23)n1)C(=O)O`, the Activity in experiment [2] is 20%.

With `CC(C)C[C@H](NC(=O)c1cc(-c2ccccc2OC(F)(F)F)n(-c2ccnc3cc(Cl)ccc23)n1)C(=O)O`, the Activity in experiment [2] turned out to be 84%. Also, the pEC50 in experiment [1] was 5.92.

On to `CC(C)CC(NC(=O)OCC1c2ccccc2-c2ccccc21)C(=O)O` (stereo not given), for which, in experiment [1], the pEC50 was 6.67.

Consider `COc1cccc(OC)c1-c1cc(C(=O)NCC(=O)O)nn1-c1ccnc2cc(Cl)ccc12`, for which the result in experiment [2] was inactive.

As to `COc1ccccc1-c1cc(C(=O)N[C@@H](CC(C)C)C(=O)O)nn1-c1ccnc2cc(Cl)ccc12`, in experiment [2], the Activity worked out at 86%. Moreover, in experiment [1], the pEC50 was 6.66.

Consider `COc1cccc(OC)c1-c1cc(C(=O)N[C@H](CC(C)C)C(=O)O)nn1-c1ccnc2cc(Cl)ccc12`, for which, in experiment [2], the Activity was determined as 57%. Also, the pEC50 in experiment [1] was 6.01.

`CC[C@H](NC(=O)c1cc(-c2c(OC)cccc2OC)n(-c2ccnc3cc(Cl)ccc23)n1)C(=O)O`: in experiment [2], the Activity worked out at 11%.

`COc1cccc(OC)c1-c1cc(C(=O)N[C@H](C(=O)O)C(C)C)nn1-c1ccnc2cc(Cl)ccc12`: the Activity in experiment [2] was 5%.

As to `COc1cccc(OC)c1-c1cc(C(=O)N[C@H](C(=O)O)C2CCCCC2)nn1-c1ccnc2cc(Cl)ccc12`, in experiment [2], the outcome was inactive.
